Reference: ChEMBL document CHEMBL3232870, “Discovery of 3-(4-methanesulfonylphenoxy)-N-[1-(2-methoxy-ethoxymethyl)-1H-pyrazol-3-yl]-5-(3-methylpyridin-2-yl)-benzamide as a novel glucokinase activator (GKA) for the treatment of type 2 diabetes mellitus” (Bioorg Med Chem, 2014)

Columns and labels:
[1] = AUC (0 to t) in female Sprague-Dawley rat at 250 mg/kg, po measured on day 14; type: ADME, organism-based; set-up: dose 250 mg/kg, route oral; conditions: plasma
Method in brief: (§1)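 Sprague–Dawley rats, 5 weeks old at arrival, both sexes. Given the compound by oral gavage once daily for 14 days at 0, 250, 500 or 1000 mg/kg/day, with 0.5% methylcellulose as vehicle. Toxicokinetic parameters were determined on Day 1 and Day 14.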

Mus musculus [2] = assay: Toxicity in C57BL/J6 db/db mouse assessed as effect on body weight at 50 mg/kg, po; type: organism-based; set-up: dose 50 mg/kg, route oral; conditions: in vivo
[3] = Clearance in Sprague-Dawley rat at 3 mg/kg, iv and 10 mg/kg, po; type: ADME, organism-based; conditions: in vivo
Method in brief: (§2)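 Male ICR mice and 7-week-old SD rats received a 3 mg/kg intravenous bolus or a 10 mg/kg oral gavage dose. Plasma was deproteinized with acetonitrile (2 volumes) and compound measured by HPLC. Parameters came from noncompartmental analysis.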

Hexokinase-4 = molecular target: T1, Hexokinase-4 (Homo sapiens, UniProt P35557); assay: Activation of recombinant human pancreatic glucokinase using 10 mM glucose by spectrophotometry
T1 sequence (P35557 whole entry): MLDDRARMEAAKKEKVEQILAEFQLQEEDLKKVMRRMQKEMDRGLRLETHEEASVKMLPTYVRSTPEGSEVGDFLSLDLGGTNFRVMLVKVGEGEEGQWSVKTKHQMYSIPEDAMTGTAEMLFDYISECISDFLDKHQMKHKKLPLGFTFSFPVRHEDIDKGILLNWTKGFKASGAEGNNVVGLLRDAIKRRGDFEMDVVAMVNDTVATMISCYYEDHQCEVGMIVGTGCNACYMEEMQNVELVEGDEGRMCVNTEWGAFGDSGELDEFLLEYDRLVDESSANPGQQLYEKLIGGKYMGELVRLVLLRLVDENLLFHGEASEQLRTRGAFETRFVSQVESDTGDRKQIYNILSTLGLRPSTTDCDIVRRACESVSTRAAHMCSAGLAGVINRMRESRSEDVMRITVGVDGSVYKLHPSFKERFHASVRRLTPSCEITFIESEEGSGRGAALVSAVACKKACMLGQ
Method in brief: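 Purified recombinant human pancreatic glucokinase, compounds in DMSO. Buffer: 25 mM HEPES pH 7.4, 10 mM glucose, 25 mM KCl, 1 mM MgCl2, 1 mM DTT, 1 mM ATP, 1 mM NADP, 2.5 U/mL G6PDH. Activity was expressed against DMSO-only control (100%). EC50 came from 12 concentrations fitted to a variable-slope sigmoidal curve. Values are means of three duplicate runs.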

Cytochrome P450 2D6 = Cytochrome P450 2D6 (Homo sapiens, UniProt P10635); assay: Inhibition of CYP2D6 in human liver microsomes; type: ADME
Chain of Cytochrome P450 2D6 (P10635 whole entry): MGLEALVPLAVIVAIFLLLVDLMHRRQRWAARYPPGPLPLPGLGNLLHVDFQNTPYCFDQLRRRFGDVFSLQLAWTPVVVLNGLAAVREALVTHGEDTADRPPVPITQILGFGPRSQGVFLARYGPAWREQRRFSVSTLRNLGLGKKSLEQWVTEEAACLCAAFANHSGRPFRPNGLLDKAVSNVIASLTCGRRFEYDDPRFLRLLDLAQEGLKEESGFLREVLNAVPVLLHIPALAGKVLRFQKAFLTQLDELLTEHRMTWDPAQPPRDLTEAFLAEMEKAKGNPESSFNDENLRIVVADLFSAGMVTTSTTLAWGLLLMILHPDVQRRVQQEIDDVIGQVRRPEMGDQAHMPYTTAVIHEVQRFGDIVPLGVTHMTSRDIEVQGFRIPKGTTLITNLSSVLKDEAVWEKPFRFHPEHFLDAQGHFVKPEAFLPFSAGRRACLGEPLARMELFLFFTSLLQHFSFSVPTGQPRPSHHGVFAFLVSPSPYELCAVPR
Method in brief: (§3)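 Pooled human liver microsomes at 0.25 mg/mL, each with a CYP-selective substrate and test compound up to 25 µM, preincubated at 37 °C. It is stopped on ice with ice-cold acetonitrile and centrifuged, and the supernatant is analysed by LC–MS/MS.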

Cytochrome P450 3A = Cytochrome P450 3A (Homo sapiens, UniProt P08684+P20815+Q9HB55+P24462); assay: Inhibition of CYP3A in human liver microsomes; type: ADME; method in brief: as §3
Salmonella typhimurium = assay: Genotoxicity in Salmonella typhimurium TA98 assessed as increase in number of revertants at 1.5 to 5000 ug/plate by Ames test in presence of S9 fraction; type: toxicity, organism-based; conditions: salmonella enterica subsp. enterica serovar typhimurium
Method in brief: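 Ames reverse mutation test by direct plate incorporation in S. typhimurium TA98 and TA100, with or without Aroclor 1254-induced rat liver S9 mix. Compound in DMSO at 1.5–5000 µg/plate, plated in top agar, incubated 37 °C for about 50 h, then revertant colonies counted. Plates were checked for precipitation and cytotoxicity. A positive was a reproducible, dose-related increase in revertants of more than 2-fold.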

Cytochrome P450 2C19 = Cytochrome P450 2C19 (Homo sapiens, UniProt P33261); assay: Inhibition of CYP2C19 in human liver microsomes; type: ADME
Chain of Cytochrome P450 2C19 (P33261 whole entry): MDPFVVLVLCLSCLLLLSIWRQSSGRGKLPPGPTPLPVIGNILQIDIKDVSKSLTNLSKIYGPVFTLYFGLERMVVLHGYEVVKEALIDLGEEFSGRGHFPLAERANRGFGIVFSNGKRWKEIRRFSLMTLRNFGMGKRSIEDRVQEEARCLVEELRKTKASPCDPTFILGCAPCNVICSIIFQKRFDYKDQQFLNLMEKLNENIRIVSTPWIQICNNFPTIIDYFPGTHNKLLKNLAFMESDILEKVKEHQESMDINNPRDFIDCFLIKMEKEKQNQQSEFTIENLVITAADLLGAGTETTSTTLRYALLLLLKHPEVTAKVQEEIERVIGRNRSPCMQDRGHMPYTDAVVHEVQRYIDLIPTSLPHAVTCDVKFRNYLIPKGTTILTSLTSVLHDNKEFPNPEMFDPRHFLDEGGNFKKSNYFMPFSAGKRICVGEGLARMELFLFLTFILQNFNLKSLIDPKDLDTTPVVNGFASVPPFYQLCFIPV
Method in brief: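 Pooled human liver microsomes (0.25 mg/mL) with a CYP-selective substrate and test compound, preincubated at 37 °C. Stopped on ice with ice-cold acetonitrile, centrifuged, and the supernatant analysed by LC–MS/MS.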

[4] = AUC in ICR mouse at 3 mg/kg, iv and 10 mg/kg, po; type: ADME, organism-based; conditions: plasma; method in brief: as §2
[5] = Oral bioavailability in Sprague-Dawley rat at 10 mg/kg; type: ADME, organism-based; conditions: in vivo
Method in brief: (§4)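 Male ICR mice and 7-week-old SD rats received a 3 mg/kg iv bolus or a 10 mg/kg oral gavage dose. Plasma was precipitated with 2 volumes of acetonitrile and analysed by HPLC. Parameters came from noncompartmental analysis.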

Mus musculus [6] = assay: Toxicity in fasting C57BL/J6 mouse assessed as glucose lowering effect at 50 mg/kg, po after 30 to 360 mins; type: organism-based; set-up: dose 50 mg/kg, route oral; conditions: in vivo
Method in brief: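 Eight-week-old male C57BL/6 mice were fasted 6 h with free access to water, then dosed orally with compound or 0.5% methylcellulose vehicle, with no glucose challenge. Blood glucose was followed up to 360 min, n = 6 per group.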

[7] = Cmax in male Sprague-Dawley rat at 1000 mg/kg, po measured on day 14; type: ADME, organism-based; set-up: dose 1000 mg/kg, route oral; conditions: in vivo; method in brief: as §1
[8] = Cmax in Sprague-Dawley rat at 3 mg/kg, iv and 10 mg/kg, po; type: ADME, organism-based; conditions: in vivo; method in brief: as §2
Cytochrome P450 2C8 = molecular target: T2, Cytochrome P450 2C8 (Homo sapiens, UniProt P10632); assay: Inhibition of CYP2C8 in human liver microsomes; type: ADME; method in brief: as §3
T2 sequence (P10632 whole entry): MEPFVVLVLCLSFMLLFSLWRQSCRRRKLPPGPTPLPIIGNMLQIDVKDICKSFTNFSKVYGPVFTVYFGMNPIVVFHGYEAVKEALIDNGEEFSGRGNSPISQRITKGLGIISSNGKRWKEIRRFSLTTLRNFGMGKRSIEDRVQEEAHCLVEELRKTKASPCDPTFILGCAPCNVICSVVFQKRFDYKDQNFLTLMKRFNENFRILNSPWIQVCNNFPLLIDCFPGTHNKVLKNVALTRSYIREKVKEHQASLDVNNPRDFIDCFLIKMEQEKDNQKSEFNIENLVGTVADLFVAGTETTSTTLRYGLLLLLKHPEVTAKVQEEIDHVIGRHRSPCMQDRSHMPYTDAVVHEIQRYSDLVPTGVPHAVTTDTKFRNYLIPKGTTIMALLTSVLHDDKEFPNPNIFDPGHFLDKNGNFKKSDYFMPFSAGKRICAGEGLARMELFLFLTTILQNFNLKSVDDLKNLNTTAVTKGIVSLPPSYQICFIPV

[9] = AUC (0 to t) in male Sprague-Dawley rat at 250 mg/kg, po measured on day 1; type: ADME, organism-based; set-up: dose 250 mg/kg, route oral; conditions: plasma; method in brief: as §1
[10] = AUC (0 to t) in female Sprague-Dawley rat at 500 mg/kg, po measured on day 14; type: ADME, organism-based; set-up: dose 500 mg/kg, route oral; conditions: plasma; method in brief: as §1
[11] = Cmax in male Sprague-Dawley rat at 250 mg/kg, po measured on day 1; type: ADME, organism-based; set-up: dose 250 mg/kg, route oral; conditions: in vivo; method in brief: as §1
[12] = Elimination half life in ICR mouse at 3 mg/kg, iv and 10 mg/kg, po; type: ADME, organism-based; conditions: in vivo, read-out: beta t1/2 (converted); method in brief: as §2
[13] = Cmax in female Sprague-Dawley rat at 500 mg/kg, po measured on day 1; type: ADME, organism-based; set-up: dose 500 mg/kg, route oral; conditions: in vivo; method in brief: as §1
[14] = Volume of distribution at steady state in Sprague-Dawley rat at 3 mg/kg, iv and 10 mg/kg, po; type: ADME, organism-based; conditions: in vivo, read-out: Vdss; method in brief: as §4

## COCCOCn1ccc(NC(=O)c2cc(Oc3ccc(S(C)(=O)=O)cc3)cc(-c3ncccc3C)c2)n1
[1]
  AUC(0-t): 17600 ng·h/mL
Mus musculus [2]
  Activity: Non-toxic
[3]
  clearance: 9.83 mL/min/kg
Hexokinase-4
  EC50: 315 nM
Cytochrome P450 2D6
  inhibition (INH): Not Active
Cytochrome P450 3A
  inhibition (INH): Not Active
Salmonella typhimurium
  Activity: Non-toxic
Cytochrome P450 2C19
  inhibition (INH): Not Active
[4]
  AUC: 11900 ng·h/mL
[5]
  bioavailability: 22%
Mus musculus [6]
  Activity: Toxic
[7]
  Cmax: 3090 ng/mL
[8]
  Cmax: 3700 ng/mL
Cytochrome P450 2C8
  inhibition (INH): Not Active
[9]
  AUC(0-t): 13100 ng·h/mL
[10]
  AUC(0-t): 16300 ng·h/mL
[11]
  Cmax: 3060 ng/mL
[12]
  half-life: 1.4 h
[13]
  Cmax: 4300 ng/mL
[14]
  Vd: 0.21 L/kg
